The source made the active and inactive calls. The rule behind the calls is not given here.
Key:
[1] = biological target: T1, TCP pilus virulence regulatory protein (Vibrio cholerae serotype O1 (strain ATCC 39541 / Classical Ogawa 395 /O395)) (UniProt A5F384); experiment: Inhibition of ToxT-mediated transcriptional activation of tcpI promoter in Vibrio cholerae O395deltalacZ assessed as beta-galactosidase expression at 100 uM relative to control; parameters: scale not given: the % may be the effect or the level left
T1 sequence (whole entry): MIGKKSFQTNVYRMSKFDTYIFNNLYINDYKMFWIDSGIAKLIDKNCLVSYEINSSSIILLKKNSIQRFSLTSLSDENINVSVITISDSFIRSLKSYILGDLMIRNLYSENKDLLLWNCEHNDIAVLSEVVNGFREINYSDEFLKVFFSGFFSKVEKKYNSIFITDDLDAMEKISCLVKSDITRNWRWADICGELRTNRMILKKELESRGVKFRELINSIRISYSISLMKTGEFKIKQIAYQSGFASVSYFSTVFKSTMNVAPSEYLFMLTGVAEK

[2] = biological target: T1, TCP pilus virulence regulatory protein (Vibrio cholerae serotype O1 (strain ATCC 39541 / Classical Ogawa 395 /O395)); experiment: Inhibition of ToxT-mediated transcriptional activation of acfA promoter in Vibrio cholerae O395deltalacZ assessed as beta-galactosidase expression at 100 uM relative to control; parameters: scale not given: the % may be the effect or the level left
[3] = biological target: T1, TCP pilus virulence regulatory protein (Vibrio cholerae serotype O1 (strain ATCC 39541 / Classical Ogawa 395 /O395)); experiment: Inhibition of ToxT-mediated transcriptional activation of tagA promoter in Vibrio cholerae O395deltalacZ assessed as beta-galactosidase expression at 100 uM relative to control; parameters: scale not given: the % may be the effect or the level left
[4] = tested on: Vibrio cholerae; experiment: Inhibition of Vibrio cholerae ToxT L113P mutant N-terminal domain dimerization expressed in Escherichia coli assessed as beta-galatosidase reporter gene expression at 10 uM by bacterial two-hybrid system
Procedure, shortened: (§1)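 Bacterial two-hybrid: identical toxT N-terminal segments fused to Zif (pACTrAp-Zif) and ω (pBRGpω) and co-transformed into E. coli KDZif1ZΔtolC. Cultures grown overnight with or without 10 μM IPTG and virstatin (10–50 μM), then subcultured into the same conditions. lacZ reporter activity measured by β-galactosidase assay in triplicate; a representative experiment is reported.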

[5] = biological target: T1, TCP pilus virulence regulatory protein (Vibrio cholerae serotype O1 (strain ATCC 39541 / Classical Ogawa 395 /O395)); experiment: Inhibition of maltose binding protein-fused Vibrio cholerae ToxT monomer by gel filtration method
[6] = tested on: Vibrio cholerae; experiment: Inhibition of maltose binding protein-fused Vibrio cholerae ToxT L113P mutant monomer by gel filtration method
[7] = biological target: T1, TCP pilus virulence regulatory protein (Vibrio cholerae serotype O1 (strain ATCC 39541 / Classical Ogawa 395 /O395)); experiment: Inhibition of Vibrio cholerae wild type ToxT N-terminal domain dimerization expressed in Escherichia coli assessed as beta-galatosidase reporter gene expression at 35 uM by bacterial two-hybrid system; procedure, shortened: as §1
[8] = biological target: T1, TCP pilus virulence regulatory protein (Vibrio cholerae serotype O1 (strain ATCC 39541 / Classical Ogawa 395 /O395)); experiment: Inhibition of Vibrio cholerae wild type ToxT N-terminal domain dimerization expressed in Escherichia coli assessed as beta-galatosidase reporter gene expression at 50 uM by bacterial two-hybrid system; procedure, shortened: as §1
[9] = biological target: T1, TCP pilus virulence regulatory protein (Vibrio cholerae serotype O1 (strain ATCC 39541 / Classical Ogawa 395 /O395)); experiment: Inhibition of Vibrio cholerae wild type ToxT N-terminal domain dimerization expressed in Escherichia coli assessed as beta-galatosidase reporter gene expression at 20 uM by bacterial two-hybrid system; procedure, shortened: as §1
[10] = biological target: T1, TCP pilus virulence regulatory protein (Vibrio cholerae serotype O1 (strain ATCC 39541 / Classical Ogawa 395 /O395)); experiment: Inhibition of Vibrio cholerae wild type ToxT N-terminal domain dimerization expressed in Escherichia coli assessed as beta-galatosidase reporter gene expression at 10 uM by bacterial two-hybrid system; procedure, shortened: as §1
[11] = biological target: T1, TCP pilus virulence regulatory protein (Vibrio cholerae serotype O1 (strain ATCC 39541 / Classical Ogawa 395 /O395)); experiment: Inhibition of ToxT-mediated transcriptional activation of ctxAB promoter in Vibrio cholerae O395deltalacZ assessed as beta-galactosidase expression at 100 uM relative to control; parameters: scale not given: the % may be the effect or the level left
[12] = biological target: T1, TCP pilus virulence regulatory protein (Vibrio cholerae serotype O1 (strain ATCC 39541 / Classical Ogawa 395 /O395)); experiment: Inhibition of ToxT-mediated transcriptional activation of aldA promoter in Vibrio cholerae O395deltalacZ assessed as beta-galactosidase expression at 100 uM relative to control; parameters: scale not given: the % may be the effect or the level left
[13] = biological target: T1, TCP pilus virulence regulatory protein (Vibrio cholerae serotype O1 (strain ATCC 39541 / Classical Ogawa 395 /O395)); experiment: Inhibition of ToxT-mediated transcriptional activation of tcpA promoter in Vibrio cholerae O395deltalacZ assessed as beta-galactosidase expression at 100 uM relative to control; parameters: scale not given: the % may be the effect or the level left
[14] = biological target: T1, TCP pilus virulence regulatory protein (Vibrio cholerae serotype O1 (strain ATCC 39541 / Classical Ogawa 395 /O395)); experiment: Inhibition of Vibrio cholerae wild type ToxT-mediated transcription of ctx promoter at 50 uM
[15] = biological target: T1, TCP pilus virulence regulatory protein (Vibrio cholerae serotype O1 (strain ATCC 39541 / Classical Ogawa 395 /O395)); experiment: Inhibition of ToxT-mediated transcriptional activation of acfD promoter in Vibrio cholerae O395deltalacZ assessed as beta-galactosidase expression at 100 uM relative to control; parameters: scale not given: the % may be the effect or the level left

O=C(O)CCCN1C(=O)c2cccc3cccc(c23)C1=O
Activity [1]: 15%
Activity [2]: 15%
Activity [3]: 3%
Activity [4]: inactive
Activity [5]: Active
Activity [6]: inactive
Activity [7]: Active
Activity [8]: Active
Activity [9]: Active
Activity [10]: Active
Activity [11]: 3%
Activity [12]: 15%
Activity [13]: 3%
Activity [14]: Active
Activity [15]: 3%

O=C(O)CN1C(=O)c2cccc3cccc(c23)C1=O
Activity [14]: Active

O=C(O)CCN1C(=O)c2cccc3cccc(c23)C1=O
Activity [14]: Active

O=C(O)C1CCCC(N2C(=O)c3cccc4cccc(c34)C2=O)C1 (centres undefined)
Activity [14]: Active

COC(=O)CCCN1C(=O)c2cccc3cccc(c23)C1=O
Activity [14]: Active

Source: ChEMBL document CHEMBL1147057, “Virstatin inhibits dimerization of the transcriptional activator ToxT” (Proc Natl Acad Sci U S A, 2007)
